# Test results reported in ChEMBL document CHEMBL4834407, “Antiplasmodial Oleanane Triterpenoids from Terminalia albida Root Bark” (J Nat Prod, 2021).
# How the values were obtained:
# [1] = Selectivity index, ratio of CC50 for cytotoxicity against human MRC5 cells to IC50 for antiplasmodial activity against chloroquine-resistant plasmodium falciparum K1; format: toxicity, cell-based; settings: read-out: Ratio CC50/IC50
# In short: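 Ratio of the MRC-5 value (human foetal lung fibroblasts, tamoxifen as cytotoxicity control) to the P. falciparum K1 value (lactate dehydrogenase assay, chloroquine control).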
# [2] = Cytotoxicity against human MRC5 cells measured after 7 days by MTT assay; format: cell-based; settings: time 7 day
# In short: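 MRC-5 human foetal lung fibroblasts; tamoxifen as positive control; IC50 reported in µM.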
# Plasmodium falciparum = test: Antiplasmodial activity against chloroquine-resistant Plasmodium falciparum K1 measured after 72 hrs by lactate dehydrogenase assay; format: functional, organism-based; settings: K1, 72 h
# In short: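 In vitro lactate dehydrogenase read-out on the chloroquine-resistant P. falciparum K1 strain; chloroquine was the reference drug.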
# Candida albicans = test: Antifungal activity against Candida albicans ATCC59630; format: functional, organism-based
# In short: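 C. albicans panel with flucytosine as reference drug; IC50 reported in µM.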
# Staphylococcus aureus = test: Antibacterial activity against Staphylococcus aureus ATCC6538; format: functional, organism-based
# In short: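 S. aureus panel with doxycycline as reference drug; IC50 reported in µM.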
Structure (SMILES),selectivity ratio [1],CC50 at 168 h [2] [µM],IC50 (Plasmodium falciparum) [µM],IC50 (Candida albicans) [µM],IC50 (Staphylococcus aureus) [µM]
CC1(C)CC[C@]2(C(=O)O[C@@H]3O[C@H](CO)[C@@H](O)[C@H](O)[C@H]3O)CC[C@]3(C)C(=CC(=O)[C@@H]4[C@@]5(C)C[C@@H](O)[C@H](O)[C@@](C)(CO)[C@@H]5CC[C@]43C)[C@@H]2[C@H]1O,> 5.7,> 64,11.3,> 64,> 64
Nc1nc(=O)[nH]cc1F [FLUCYTOSINE],–,–,–,0.7,–
CC1(C)CC[C@]2(C(=O)O[C@@H]3O[C@H](CO)[C@@H](O)[C@H](O)[C@H]3O)CC[C@]3(C)C(=CC(=O)[C@@H]4[C@@]5(C)C[C@@H](O)[C@H](O)[C@@](C)(CO)[C@@H]5CC[C@]43C)[C@@H]2[C@@H]1O,> 4.6,> 64,13.9,> 64,> 64
C[C@]1(CO)CC[C@]2(C(=O)O)CC[C@]3(C)C(=CC[C@@H]4[C@@]5(C)C[C@@H](O)[C@H](O)[C@@](C)(CO)[C@@H]5CC[C@]43C)[C@@H]2C1,> 1.31,> 64,48.9,> 64,> 64
CC1(C)CC[C@]2(C(=O)O[C@@H]3O[C@H](CO)[C@@H](O)[C@H](O)[C@H]3O)CC[C@]3(C)C(=CC(=O)[C@@H]4[C@@]5(C)C[C@@H](O)[C@H](O)[C@](C)(CO)[C@@H]5CC[C@]43C)[C@@H]2[C@H]1O,> 7,> 64,9.1,> 64,> 64
CC1(C)CC[C@]2(C(=O)O)CC[C@]3(C)C(=CC(=O)[C@@H]4[C@@]5(C)C[C@@H](O)[C@H](O)[C@](C)(CO)[C@@H]5CC[C@]43C)[C@@H]2[C@@H]1O,> 10.5,> 64,6.1,> 64,> 64
CC1(C)C=C2C3=CC(=O)[C@@H]4[C@@]5(C)C[C@@H](O)[C@H](O)[C@@](C)(CO)[C@@H]5CC[C@@]4(C)[C@]3(C)CC[C@@]2(C(=O)O)CC1,> 9.27,> 64,6.9,> 64,> 64
CC1(C)CC[C@]2(C(=O)O)CC[C@]3(C)C(=CC(=O)[C@@H]4[C@@]5(C)C[C@@H](O)[C@H](O)[C@@](C)(CO)[C@@H]5CC[C@]43C)[C@@H]2[C@H]1O,> 6.3,> 64,10.1,> 64,> 64
C[C@H]1c2cccc(O)c2C(=O)C2=C(O)[C@]3(O)C(=O)C(C(N)=O)=C(O)[C@@H](N(C)C)[C@@H]3[C@@H](O)[C@@H]21 [DOXYCYCLINE],–,–,–,–,0.28
CC1(C)CC[C@]2(C(=O)O)CC[C@]3(C)C(=CC(=O)[C@@H]4[C@@]5(C)C[C@@H](O)[C@H](O)[C@](C)(CO)[C@@H]5CC[C@]43C)[C@@H]2[C@H]1O,> 10.5,> 64,6.1,> 64,> 64
